# Measurements collected from several papers.
# Protocols differ between the studies behind these lines.
# Effect on: metabolic stability
SMILES,test system,setting,half-life [min]
CCCCOC(=O)NS(=O)(=O)c1sc(CC(C)C)cc1-c1ccc2c(c1)CN(C(C)=O)C2,"mouse, liver microsomes","1 µM, pH 7.4",1.8
O=C(O)C1CCN(c2ncc(-c3ccc4c(c3)OCCCO4)s2)CC1,"mouse, liver microsomes",1 µM,> 30
CCOC(=O)C1=C(C)N/C(=C/c2cc(C)n(-c3cccnc3)c2C)C1=O,"mouse, liver microsomes",1 µM,21
C/C(=N\OCCN)c1cccc(C(C)(C)NC(=O)Nc2ccc(Cl)c([N+](=O)[O-])c2)c1,"mouse, liver microsomes",,> 120
CCOC(=O)C1=C(C)N/C(=C/c2cc(C)n(-c3ccc(SC(F)(F)F)cc3)c2C)C1=O,"mouse, liver microsomes",1 µM,23
O=C(Cc1ccc2ccccc2c1)Nc1cc(C2CCC2)[nH]n1,"mouse, liver S9",,28.1
O=C(N[C@H](Cc1c[nH]c2ccccc12)C(=O)Nc1ccncc1)c1ccc(-c2cccc(F)c2)cc1F,"mouse, liver microsomes",,27
COC(=O)CN(CCCc1ccccc1)CC(=O)N[C@@H](Cc1c[nH]cn1)c1nc(C)no1,"male mouse, liver microsomes","1 µM, pH 7.4",19
CCOC(=O)C1=C(C)N/C(=C/c2cc(C)n(-c3ccc(CN4CCCCC4)cc3)c2C)C1=O,"mouse, liver microsomes",1 µM,29
O=S(=O)(Nc1cccc(-c2nnn[nH]2)c1)c1cc(Cl)c(Cl)cc1Cl,"mouse, liver microsomes",,48
C=CC(=O)Nc1cccc(-n2nc3c(=O)[nH]nc(N)c3c2-c2oc3ccc(C)cc3c2C)c1,"nude mouse, blood","1 µM, whole blood",134
CCS(=O)(=O)Nc1cccc(-c2cn(C)c(=O)c3ccccc23)c1,"mouse, liver microsomes",,11
CCOC(=O)C1=C(C)N/C(=C/c2ccn(-c3ccccc3C(F)(F)F)c2)C1=O,"mouse, liver microsomes",1 µM,11
CCCCOC(=O)NS(=O)(=O)c1sc(CC(C)C)cc1-c1ccc(OC(F)(F)F)c(Cn2ccnc2)c1,"mouse, liver microsomes","1 µM, pH 7.4",103
COc1ccc([C@@H](O)[C@@H](CN2CCCC2)NC(=O)CC2Cc3ccccc3C2)cc1F,"CD-1 mouse, liver microsomes","1 µM, pH 7.4",2.7
O=C(O)CN(CCCc1ccccc1)CC(=O)N[C@H](CO)Cc1c[nH]cn1,"male mouse, liver microsomes","1 µM, pH 7.4",> 40
COc1cc2c(cc(C#N)n2Cc2cn[nH]c2)c(C)c1CN1CCC(Nc2ncnc3sc(CC(F)(F)F)cc23)CC1,"CD-1 mouse, liver microsomes","1 µM, pH 7.4",> 30
O=C(OC(C(F)(F)F)C(F)(F)F)N1Cc2ccc(OCCN3CCOCC3)cc2C1,"mouse, liver microsomes",,7
CC[C@@H]1C=CC(=O)O[C@@H]1C[C@@H](O)[C@H](C)[C@H](OC)[C@@H](C)Cc1ccccc1,"mouse, liver microsomes",,4.4
O=S(=O)(Nc1cccc(-c2nnn[nH]2)c1)c1cc(C(F)(F)F)ccc1C(F)(F)F,"mouse, liver microsomes",,35
N=c1c2c(-c3ccccc3)c(-c3ccccc3)n(Cc3ccccc3)c2ncn1[C@H]1CC[C@H](O)CC1,"male CD-1 mouse, liver microsomes","1 µM, pH 7.4",> 120
CCCCOC(=O)NS(=O)(=O)c1sc(CC(C)C)cc1-c1ccc2c(c1)CCN(C(C)=O)C2,"mouse, liver microsomes","1 µM, pH 7.4",2.9
O=C(c1ccc(F)cc1)C1CCN(CCn2c(=O)[nH]c3ccccc3c2=O)CC1,"mouse, liver microsomes",,14.5
C=CC(=O)Nc1cc(OC)c(N2CCC[C@@H](Nc3ncc(Cl)c(-c4c[nH]c5ccccc45)n3)C2)cc1C,"mouse, liver microsomes",,4.3
CCOC(=O)C1=C(C)N/C(=C/c2cc(C)n(-c3ccncc3)c2C)C1=O,"mouse, liver microsomes",1 µM,29
CCNc1nc2c(c(N3CC(=O)Nc4cc(OC)ccc43)n1)CCC2,"mouse, liver microsomes",,5.7
Fc1ccc([C@@H]2CCNC[C@H]2COc2ccc3c(c2)OCO3)cc1,"CD-1 mouse, liver microsomes","1 µM, pH 7.4",24
CCOC(=O)C1=C(C)N/C(=C/c2cc(C)n(-c3cccc(C(F)(F)F)c3)c2C)C1=O,"mouse, liver microsomes",1 µM,18
COc1cc(C2Oc3cc([C@H]4Oc5cc(O)cc(O)c5C(=O)[C@@H]4O)ccc3OC2CO)ccc1O (stereo partly drawn),"mouse, liver microsomes",1 µM,82.5
CCCC[S+]([O-])c1sc2nc(-c3cccs3)ccc2c1N (stereo not drawn),"female CD-1 mouse, liver S9","2 µM, pH 7.5",13
NC1(c2ccc(-c3nc4ccn5c(=O)[nH]nc5c4cc3-c3ccccc3)cc2)CCC1,"CD-1 mouse, liver microsomes","1 µM, pH 7.4",85.8
CN(C)CCN1CCN(c2nc(NCc3cccc(Cl)c3)c3cc(-c4ccc(=O)n(C)c4)ccc3n2)CC1,"mouse, liver microsomes",,53
CCOC(=O)C1=C(C)N/C(=C/c2cc(C)n(-c3ccc(CN4CCOCC4)cc3)c2C)C1=O,"mouse, liver microsomes",1 µM,31
NC(=O)C1CCN(c2nnc(-c3ccc4c(c3)OCCCO4)s2)CC1,"mouse, liver microsomes",1 µM,> 30
O=S(=O)(Nc1cccc(-c2nnn[nH]2)c1)c1ccc(Cl)c2nonc12,"mouse, liver microsomes",,81
CCN(CC)CCNC(=O)c1c(C)[nH]c(/C=C2\C(=O)Nc3ccc(F)cc32)c1C,"mouse, liver microsomes","1 µM, pH 7.4",12.8
CN1CCC(Cc2cccc(CNC3(c4ccc(F)cc4)CCCC3)c2)CC1(C)C (racemic),"mouse, liver microsomes","4.6 µM, pH 7.5",~60
CCOC(=O)C1=C(C)N/C(=C/c2cc(C)n(-c3cccc(OC)c3)c2C)C1=O,"mouse, liver microsomes",1 µM,12
O=S(=O)(Nc1cccc(-c2nnn[nH]2)c1)c1ccc(Cl)c(Cl)c1Cl,"mouse, liver microsomes",,192
